Compounds with a hit are over-represented: about 1.4% of the library has one in this group of screens.
TPT1 inhibitor – blocks Candida albicans tRNA 2'-phosphotransferase; recombinant caTPT1, FP RNA substrate dephosphorylation; 300,000 tested, 0.81% active; inhibition, % at 5 µM; AID 1962;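 active means inhibition above the mean of all tested compounds plus 3 SD, set per screening campaign, cut at about 24% in these data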;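 further: plate controls were DMSO alone for no effect and ferristatin control at 100 nM for full effect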
IDE cell inh – inhibitors of human insulin-degrading enzyme in cells; HEK cells, FAbetaB cleavage, fluorescence polarization; AID 434962; inhibition, % at 5.59 µM; 320,000 tested, 0.41% active; P14735;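 active means percent inhibition above the average of all tested compounds plus 3 SD, set per screening campaign, cut at about 16% in these data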;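 further: IDE supplied by intact live HEK cells; FP after avidin binding of uncleaved biotin substrate so inhibition keeps polarization high; 0% = DMSO wells and 100% = 60 µM reference IDE inhibitor Ii1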
IDE act – boosts human insulin-degrading enzyme activity in HEK cells | P14735 | FAbeta-B cleavage, fluorescence polarization; 0% vehicle, 100% cell-free pure enzyme wells | activation, % at 5.96 µM | 340,000 tested, 0.073% active;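 active means activation above the mean of all tested compounds plus 3 SD, set per screening campaign, cut at about 17% in these data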
CSN inh – CSN deneddylation inhibition | 360,000 tested, 0.38% active | Q92905 | Purified CSN, SCF-Nedd8-OG deneddylation, fluorescence polarization | inhibition, % at 12.5 µM;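 active means pattern-corrected inhibition above about 35%, with an unprinted fluorescence ratio check between 0.5 and 1.5, limit read from the data, passing the limit was not always enough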;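 further: 0% = enzyme with substrate and 100% = substrate without enzyme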
Target sequence (Q92905 whole entry, looked up, one chain of several): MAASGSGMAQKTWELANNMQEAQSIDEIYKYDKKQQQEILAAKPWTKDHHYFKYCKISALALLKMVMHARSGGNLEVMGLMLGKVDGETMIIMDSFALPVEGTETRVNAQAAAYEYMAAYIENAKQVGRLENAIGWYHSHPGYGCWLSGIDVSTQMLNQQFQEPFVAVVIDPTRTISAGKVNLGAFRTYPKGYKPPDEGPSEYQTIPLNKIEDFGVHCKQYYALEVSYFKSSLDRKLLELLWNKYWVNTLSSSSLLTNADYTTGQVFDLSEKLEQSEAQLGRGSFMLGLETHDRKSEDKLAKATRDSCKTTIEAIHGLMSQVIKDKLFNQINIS
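Material: purified human Csn5 enzyme expressed in HEK293T cells / Medium: Tris buffer pH 7.5, NaCl, DTT, Tween-20, trehalose, ovalbumin / Compound dosing: 12.5 µM single point / Schedule: 90 min incubation of compound, enzyme and substrate at room temperature / Signal: fluorescence polarization of the substrate / Control set: no-enzyme wells high, enzyme-with-substrate wells low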
HNF4A DNA FP – change in binding of human HNF4 alpha to DNA. P41235. HNF4a-FITC DNA binding, fluorescence polarization, 1 h. activity change, % at 10 µM. 360,000 tested, 0.3% active; in the data active means activity change above about 30%, passing the limit was not always enough
Starred values were filed as active, the others as inactive.

What do the screens show for `CCCCSc1nnc(-c2ccc(OC)cc2)n1C`?
TPT1 inhibitor: -3; IDE cell inh: -4; IDE act: 7; CSN inh: 4; HNF4A DNA FP: -1

What do the screens show for `CCOC(=O)[C@]12CCCC=C1N(Cc1ccc3c(c1)OCO3)C(=O)[C@H](CC(=O)N1CCCCC1)C2`?
CSN inh: 0; HNF4A DNA FP: -3

What do the screens show for `O=[N+]([O-])c1cccc(Cl)c1NCCNc1ncc(C(F)(F)F)cc1Cl`?
TPT1 inhibitor: -4; IDE cell inh: 7; IDE act: 73*; CSN inh: -1; HNF4A DNA FP: -1

How did S=C1Cc2ccccc2N1 do in these assays?
IDE act: -30; CSN inh: 39*; HNF4A DNA FP: 1

How did COc1ccc(-c2ccc3c(=O)cc(-c4ccsc4)oc3c2)cn1 do in these assays?
IDE cell inh: 3; IDE act: 1; CSN inh: 104*; HNF4A DNA FP: 63*

How did CC[C@H]1O[C@H](C)CC2=C1C(=O)OC(C)(C)O2 do in these assays?
CSN inh: 23; HNF4A DNA FP: 0

What do the screens show for `COc1ccc(NS(=O)(=O)c2cc([N+](=O)[O-])ccc2N/N=C/c2c(C)[nH]c3ccccc23)cc1`?
IDE act: -4; CSN inh: 18; HNF4A DNA FP: 77*

How did N#Cc1ccccc1S(=O)(=O)N1CCN(C(=O)[C@@H]2CCCN2C(=O)c2cccs2)CC1 do in these assays?
IDE cell inh: 1; IDE act: 3; CSN inh: -7; HNF4A DNA FP: 0

Results for COc1ccc(-c2nnc(SCc3csc(N)n3)n2C)cc1 ?
TPT1 inhibitor: -1; IDE cell inh: 6; IDE act: -5; CSN inh: -5; HNF4A DNA FP: 37*

Results for Nc1ccc(C(=O)N/N=C/c2sc(N3CCOCC3)nc2-c2ccccc2)cc1 ?
TPT1 inhibitor: -3; IDE cell inh: 10; IDE act: 2; CSN inh: 2; HNF4A DNA FP: -1

Results for COc1ccccc1NC(=O)C(=O)N/N=C(\C)CC(=O)Nc1ccccc1C(F)(F)F ?
TPT1 inhibitor: -2; IDE cell inh: -5; IDE act: -6; CSN inh: 0; HNF4A DNA FP: -3

How did CN(C)c1nc(SCC#N)nc(N2CCOCC2)n1 do in these assays?
TPT1 inhibitor: -6; IDE cell inh: 1; IDE act: 0; CSN inh: -2; HNF4A DNA FP: 43*

Results for O=C1CC2(CCCC2)CC(=O)N1c1ccccc1 ?
TPT1 inhibitor: 0; IDE cell inh: -1; IDE act: 30*; CSN inh: 1; HNF4A DNA FP: 1

Results for CC(=O)Nc1ccc(OCCOc2ccc(/C=C3\C(=N)N4N=C(C)SC4=NC3=O)cc2)cc1 ?
TPT1 inhibitor: 3; IDE cell inh: 2; IDE act: 4; CSN inh: 7; HNF4A DNA FP: 4

Results for O=C1/C(=C/c2ccc(N3CCOCC3)o2)SC(=Nc2ccccc2)N1CCc1c[nH]c2ccccc12 ?
TPT1 inhibitor: 148*; IDE cell inh: 11; IDE act: -50; CSN inh: -72; HNF4A DNA FP: 89

What do the screens show for `CC[C@@]1(O)C(=O)OCc2c1cc1n(c2=O)Cc2cc3c(CN(C)C)c(O)ccc3nc2-1`?
TPT1 inhibitor: -88; IDE cell inh: -3; IDE act: 24*; CSN inh: -75; HNF4A DNA FP: -136

Results for COc1ccccc1/C=C/C=N/NC(=O)c1cc(-c2ccco2)[nH]n1 ?
TPT1 inhibitor: 5; IDE cell inh: 13; CSN inh: 45*; HNF4A DNA FP: -18

How did Cc1ccccc1CN1CCCOCCS1(=O)=O do in these assays?
TPT1 inhibitor: 3; IDE cell inh: -3; IDE act: 5; CSN inh: 5; HNF4A DNA FP: 3

How did COc1cc(/C=C2\C(=O)NN(c3ccccc3)C2=O)ccc1OCC(N)=O do in these assays?
TPT1 inhibitor: -4; IDE cell inh: 3

What do the screens show for `NC(=O)c1c(NC(=O)c2ccc(S(=O)(=O)N3CCOCC3)cc2)sc2c1CCCCC2`?
TPT1 inhibitor: -2; IDE cell inh: 3; IDE act: -6; CSN inh: 1; HNF4A DNA FP: -3

Results for CCOC(=O)c1sc(NC(=O)/C=C/c2c(F)cccc2Cl)nc1C ?
TPT1 inhibitor: 0; IDE cell inh: -1; IDE act: -3; CSN inh: -4; HNF4A DNA FP: 34*

What do the screens show for `O=c1c2ccc(F)cc2sn1-c1ccccc1`?
CSN inh: -3; HNF4A DNA FP: 29*

How did Cc1cc(C(=O)COC(=O)c2cc(Cl)c(O)c(Cl)c2)c(C)n1C do in these assays?
IDE cell inh: 4; IDE act: 2; CSN inh: 42*; HNF4A DNA FP: -23

What do the screens show for `CC(C)NC(=S)N/N=C/c1c[nH]c2ccccc12`?
TPT1 inhibitor: 1; IDE cell inh: -2; IDE act: 2; CSN inh: -4; HNF4A DNA FP: -1

What do the screens show for `CC[C@@]1(O)C(=O)OCc2c1cc1n(c2=O)Cc2cc3c(N)cccc3nc2-1`?
TPT1 inhibitor: -4; IDE cell inh: -2; IDE act: 3; CSN inh: 2; HNF4A DNA FP: -7

Results for Cc1cc(C(=O)Nc2cccc(O)c2)c(C)o1 ?
TPT1 inhibitor: -2; IDE cell inh: 2; IDE act: -4; CSN inh: -2; HNF4A DNA FP: 60*

Results for CN1C(=O)/C(=C/c2coc3ccc(O)cc3c2=O)SC1=S ?
TPT1 inhibitor: 24; IDE cell inh: 14; IDE act: -3; CSN inh: 9; HNF4A DNA FP: 16

Results for CC(C)(C)N1C(=O)c2ccccc2NC(=O)C1C(=O)NCc1ccco1 (stereo not drawn) ?
CSN inh: 0; HNF4A DNA FP: -3

Results for Nc1c(C=C2C=CC(=O)C=C2)c(=O)nc2sc(CC(=O)N3CCCCC3)nn12 ?
TPT1 inhibitor: -2; IDE cell inh: 3; IDE act: 2; CSN inh: 0; HNF4A DNA FP: -4

Results for O=C(O)c1ccccc1N=Nc1ccc(O)cc1 ?
TPT1 inhibitor: -24; IDE cell inh: -14; IDE act: 20*; CSN inh: -9; HNF4A DNA FP: -9

How did CCNC(=O)CN(C1CCCCC1)S(=O)(=O)c1ccc(F)cc1 do in these assays?
TPT1 inhibitor: 0; IDE cell inh: 4; IDE act: 4; CSN inh: 4; HNF4A DNA FP: 37*

Results for COc1ccccc1-c1c(C(F)(F)F)oc2cc(OC(=O)c3ccc([N+](=O)[O-])cc3)ccc2c1=O ?
TPT1 inhibitor: -1; IDE cell inh: 17*; IDE act: -13; CSN inh: 0; HNF4A DNA FP: -1

How did Cc1cc(C)c2nc3sc(=Cc4ccc(-c5ccccc5C(=O)O)o4)c(=O)n3c2c1 do in these assays?
CSN inh: 142*; HNF4A DNA FP: 72

Screens from PubChem.
